Screens: PubChem, several laboratories
A selection: hits, their analogues and other compounds. The true share with any hit is near 3.1%.
pPAFAH inh: inhibitors of human plasma PAF acetylhydrolase (pPAFAH). Q13093. recombinant pPAFAH, FP-rhodamine probe fluorescence polarization. inhibition, % at 3.39 µM. 330,000 compounds, 1.5% hits;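 active = inhibition above the mean inhibition across the screen plus 3 SD, cut at about 25% in these data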;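 note: inhibitors block binding of the rhodamine activity-based probe so polarization drops; 0% = enzyme with DMSO and 100% = wells lacking pPAFAH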
Target sequence (Q13093 whole entry, looked up): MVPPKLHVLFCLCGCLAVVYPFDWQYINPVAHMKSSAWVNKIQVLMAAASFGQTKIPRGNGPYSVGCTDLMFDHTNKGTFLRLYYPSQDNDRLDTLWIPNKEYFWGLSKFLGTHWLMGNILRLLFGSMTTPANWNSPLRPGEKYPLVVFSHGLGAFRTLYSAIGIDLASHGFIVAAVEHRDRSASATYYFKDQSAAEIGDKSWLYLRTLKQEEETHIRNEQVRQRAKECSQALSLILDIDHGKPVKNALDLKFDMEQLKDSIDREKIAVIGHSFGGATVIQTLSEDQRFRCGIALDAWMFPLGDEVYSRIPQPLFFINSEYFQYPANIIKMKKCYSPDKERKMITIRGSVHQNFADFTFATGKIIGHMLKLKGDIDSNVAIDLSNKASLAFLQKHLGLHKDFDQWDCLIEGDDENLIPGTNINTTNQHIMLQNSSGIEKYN
PAFAH1B2 FP inh: blocks human PAF acetylhydrolase 1b catalytic subunit 2. inhibition, % at 3.39 µM. P68402. 340,000 compounds, 1.2% hits. recombinant PAFAH1B2, FP-rhodamine activity probe, fluorescence polarization;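 active = inhibition above the mean of all tested compounds plus 3 SD, cut at about 24% in these data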;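 note: 0% = enzyme with DMSO and 100% = wells lacking PAFAH1B2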
PAFAH1B3 FP inh: blocks human PAF acetylhydrolase 1B catalytic subunit 3; recombinant PAFAH1B3, FP-rhodamine probe, fluorescence polarization; Q15102; inhibition, % at 3.39 µM; AID 492972; 340,000 compounds, 0.28% hits;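 active = inhibition above the screen-wide average of all tested compounds plus 3 SD, cut at about 25% in these data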;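 note: 0% = enzyme with DMSO only and 100% = wells lacking PAFAH1B3 protein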
Target sequence (Q15102 whole entry, looked up): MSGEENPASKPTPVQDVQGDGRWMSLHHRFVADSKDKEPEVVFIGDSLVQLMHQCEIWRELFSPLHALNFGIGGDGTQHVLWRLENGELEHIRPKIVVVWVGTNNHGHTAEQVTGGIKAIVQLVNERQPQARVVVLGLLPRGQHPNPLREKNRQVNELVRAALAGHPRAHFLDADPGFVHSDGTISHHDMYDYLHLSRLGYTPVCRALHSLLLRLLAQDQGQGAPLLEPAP
PAFAH2 inh: PAFAH2 (human) inhibition; Q99487; recombinant PAFAH2, FP-rhodamine activity probe, fluorescence polarization; inhibition, % at 3.39 µM; 340,000 compounds, 0.99% hits;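 active = inhibition above the mean over all tested compounds plus 3 SD, cut at about 30% in these data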;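 note: inhibitors block probe labeling of enzyme so polarization drops; 0% = enzyme with DMSO and 100% = wells lacking PAFAH2 protein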
Apaf-1 inh: human Apaf-1 inhibition. O14727. reconstituted apoptosome caspase-3 activity, DEVD-Rh110 fluorescence. inhibition, % at 20 µM. 330,000 compounds, 0.71% hits. AID 489030; active = inhibition of at least 40% at 20 µM;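 note: plate controls were DMSO wells for no effect and DEVD-CHO caspase inhibitor wells for full effect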
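Material: cell-free apoptosome with Apaf-1, procaspase-3 and caspase-9; Buffer or medium: Hepes pH 7.5 with detergent and BSA; Reagent: cytochrome c trigger plus (Z-DEVD)2-Rh110 caspase-3 substrate; Times: compound with Apaf-1, dATP, procaspase-3 30 min, then 50 min reaction, room temperature; Technique: Rh110 fluorescence intensity.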
pPAFAH confirm: confirmation of human plasma PAF acetylhydrolase (pPAFAH) inhibitors; 2,300 compounds, 72% hits; recombinant pPAFAH, FP-Rh probe fluorescence polarization; inhibition, % at 3.39 µM; shares compounds with pPAFAH inh; AID 463230;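 active = mean inhibition of the triplicate above the hit cutoff set for the earlier primary screen, cut at about 25% in these data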;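 note: 0% = enzyme with DMSO and 100% = wells lacking pPAFAH enzyme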
Active calls of the source: *; x = no result shown.

SMILES	pPAFAH inh	PAFAH1B2 FP inh	PAFAH1B3 FP inh	PAFAH2 inh	Apaf-1 inh	pPAFAH confirm
COc1ccc(C(=O)NC2CCN(C(=O)NCc3ccccc3)CC2)cc1	14.3	6.5	9.8	1.0	4.1	x
COc1ccc(OCC(CO)N2CCN(c3ccccc3)CC2)cc1 (stereo not drawn)	x	2.1	-0.4	4.2	x	x
O=C(O)CCc1ccc(-c2ccc(Cl)cc2)n1Cc1ccco1	34.9*	13.2	0.5	15.2	-8.4	16.1
COc1cc(NC(=O)c2ccccc2)c(OC)cc1NC(=O)Cc1cccs1	46.4*	x	x	x	12.1	20.7
CC(=O)Nc1ccc(S(=O)(=O)Nc2nc3ccccc3nc2Nc2ccc(N)cc2)cc1	38.0*	3.0	12.2	11.4	-19.2	10.7
CCNS(=O)(=O)c1ccc(Br)c(C(=O)OC(C)C(=O)NCC2CCCCC2)c1 (stereo not drawn)	2.9	3.8	-5.5	10.4	5.8	x
O=C(CNC(c1ccccc1)c1ccccc1)Nc1c(F)cccc1F	89.2*	4.6	12.8	4.2	2.2	10.4
O=C(O)COc1ccc(/C=C2/SC(=S)N(Cc3ccccc3)C2=O)cc1	53.9*	4.3	8.5	12.1	-2.4	19.3
CN(C)S(=O)(=O)NCC1CCCN(Cc2ccc(-c3ccccc3)cc2)C1 (stereo not drawn)	5.6	-0.1	10.1	-0.8	-9.1	x
CC(=O)c1ccc(N2CCN(C(=O)c3ccc(Cn4c(=S)[nH]c5ccc(N6CCOCC6)cc5c4=O)cc3)CC2)cc1	49.2*	4.9	12.4	13.3	2.2	22.9
Cc1ccc(N2C(=O)NC(NS(=O)(=O)c3ccccc3)(C(F)(F)F)C2=O)cc1C (stereo not drawn)	4.5	7.4	6.5	1.7	-7.7	x
Cn1c(=O)c2c(nc(NCC3CCCC(CN)C3)n2Cc2ccc(Cl)cc2Cl)n(C)c1=O (stereo not drawn)	0.2	5.6	2.4	2.9	13.3	x
Nc1ncnc2c1c(-c1ccc(Oc3ccccc3)cc1)cn2C1CCCC1	38.8*	-7.4	3.9	-3.0	26.8	38.5*
NS(=O)(=O)c1ccc(NC(=O)COC(=O)c2ccc3c(c2)OCCO3)cc1	0.1	1.8	3.7	-10.9	-6.8	x
COc1ccc(C)cc1S(=O)(=O)Nc1ccc2c(c1)N(C(C)=O)CCC2	2.1	0.8	-1.2	-3.5	6.9	x
COC(=O)c1ccccc1NC(=O)COC(=O)/C=C/c1ccco1	4.8	0.1	-3.0	6.5	3.1	x
O=C(COC(=O)C1CCC1)Nc1cccc(Cl)c1	0.4	0.0	-1.6	3.0	1.3	x
Cc1c(C(=O)N2CCCCC2)c(S(=O)(=O)NCc2ccc(Cl)cc2)c(C)n1C	3.5	2.6	2.5	8.5	-9.9	x
Cc1c(N/C(=N/S(=O)(=O)c2ccc(Cl)cc2)c2ccccc2)c(=O)n(-c2ccccc2)n1C	82.1*	x	x	x	10.9	-6.7
CCN1C(=O)[C@H]2[C@@H](c3ccc(-c4ccccc4)cc3)N[C@@](CC(C)C)(C(=O)OC)[C@H]2C1=O	4.2	1.9	-4.1	-2.4	14.2	x
COc1ccc(Cc2nnc(NC(=O)Cc3cccs3)s2)cc1OC	35.8*	0.3	9.7	15.5	12.4	17.0
O=C(NCc1ccc(Cl)c(Cl)c1)c1ccc2c(c1)OCO2	4.3	5.9	2.4	-1.7	0.8	x
Cc1ccc(NS(=O)(=O)c2cccc(C(=O)NCC3(N(C)C)CCCCC3)c2)cc1	60.0*	8.3	10.6	5.8	5.4	53.4*
CCCN(CC1CC1)C(=S)NC(=O)c1cc(Br)ccc1Cl	x	12.7	11.9	-2.7	4.4	x
Oc1ccc(/C=N/Nc2ccnc3cc(Cl)ccc23)c(O)c1O	43.5*	36.8*	47.7*	35.0*	23.1	57.0*
SMILES	pPAFAH inh	PAFAH1B2 FP inh	PAFAH1B3 FP inh	PAFAH2 inh	Apaf-1 inh	pPAFAH confirm
O=C(CN1C(=O)/C(=C\c2ccco2)SC1=S)Nc1ccc(O)cc1C(=O)O	42.4*	2.2	10.9	20.5	10.7	10.8
CCOC(=O)C(Cc1ccccc1)C(=O)NCc1ccccc1 (stereo not drawn)	2.0	-2.1	8.8	1.1	-3.1	x
O=C(NNC(=O)c1cc2cc(Br)ccc2oc1=O)c1ccc(O)cc1O	47.0*	1.3	15.9	9.7	13.0	47.1*
COc1ccc(/C=C/C(=O)O)cc1S(=O)(=O)NCc1cccnc1	5.2	1.4	-0.8	4.5	-4.9	x
Cc1ccc(C)c(S(=O)(=O)N2CCN(Cc3cc4c(cc3O)OCO4)CC2)c1	5.6	-1.4	2.8	7.5	9.0	x
COC(=O)c1cc(C)sc1NC(=O)CN1CCN(C(=O)C2CCCO2)CC1 (stereo not drawn)	6.7	-0.1	-2.6	8.3	1.1	x
CC(C)=CCc1cc2c(=O)c3c(O)c4c(cc3oc2c(O)c1O)OC(C)C4(C)C (stereo not drawn)	67.2*	x	x	x	9.4	85.7*
Cc1ccc(/C=C/C(=O)c2ccccc(=O)c2O)c(C)c1	69.3*	-5.4	3.7	20.5	-7.3	14.2
O=C1NC(=O)C(c2ccccc2[N+](=O)[O-])=C1Nc1ccc(O)c(Cl)c1	44.5*	-0.2	8.0	11.7	28.1	6.1
CCCCCNC(=O)c1ccc2c(=O)[nH]c3c(C(=O)NCC4CCCO4)sc(=S)n3c2c1 (stereo not drawn)	62.4*	49.1*	38.5*	45.2*	6.7	73.6*
CSc1ccccc1NC(=O)c1cc(-c2cccnc2)nc2ccc(Br)cc12	13.1	-3.2	-6.3	1.1	17.2	x
COc1ccc(N2CCC(CNC(=O)Nc3ccc(Cl)cc3)C2)cc1 (stereo not drawn)	35.5*	0.3	6.1	-4.9	5.7	4.9
Oc1ccc(/C=N/Nc2ccnc3cc(Cl)ccc23)cc1O	35.6*	24.6*	54.3*	20.4	5.3	44.7*
CCCc1cc2c(cc1N(C)S(=O)(=O)c1ccccc1)OCO2	x	1.3	-1.7	-0.1	x	x
CCN(CC)C(=O)[C@H]1C[C@H](CC(=O)NC/C=C(\C)CCC=C(C)C)C(=O)N2CCc3c([nH]c4cc(CCC(=O)N(C)C)ccc34)[C@]12C	63.1*	2.0	6.0	-3.5	36.2	49.6*
COc1ccc(-c2nc3ncccc3n2O)cc1	-3.9	1.4	1.2	6.2	1.2	x
Cc1ccc(NC(=O)COc2ccccc2C(=O)NCc2ccccc2)cc1	7.0	3.4	9.4	-0.6	11.3	x
CCOCCCNC(=O)c1ccc(N2CC3CC(C2)c2cccc(=O)n2C3)c(NC(=O)Nc2cccc(OC)c2)c1 (stereo not drawn)	66.3*	-1.0	3.7	15.7	-10.7	65.9*
COc1ccc(-c2ccc3c(c2)S(=O)(=O)c2cccc(C(=O)N4CCN(c5ccc(Cl)cn5)CC4)c2C3=O)cc1OC	36.4*	5.4	-4.4	61.6*	11.0	48.9*
